Data reported in ChEMBL document CHEMBL1255444, “In vitro antibacterial activities of JNJ-Q2, a new broad-spectrum fluoroquinolone” (Antimicrob Agents Chemother, 2010).
≈ marks a conversion by molar mass, not a printed value. Calls of active or inactive are those of the source. No cut-off for these calls is given here.

Tests used:
Providencia stuartii = experiment: Ratio of Moxifloxacin MIC90 to compound MIC90 for Providencia stuartii; assay type: functional
Streptococcus pneumoniae [1] = experiment: Antibacterial activity against Streptococcus pneumoniae isolate OC6608 assessed as log reduction in bacterial growth at 2 times MIC measured at 24 hrs by time-kill assay; assay type: functional
Procedure, shortened: (§1)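 Drug was diluted from 50× stocks made in water or acidified water. Samples were taken at 6 and 24 h and serially diluted onto TSA-5% sheep blood plates. Plates were incubated 20–24 h at 37°C in 5% CO2 before counting CFU. Log10 titer change is given relative to the starting inoculum.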

Streptococcus pneumoniae [2] = experiment: Antibacterial activity against multidrug resistant Streptococcus pneumoniae by broth microdilution method; assay type: functional, organism-based
Procedure, shortened: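 CLSI M07-A7 broth microdilution MIC in cation-adjusted Mueller-Hinton medium. For S. pneumoniae the medium was supplemented with 5% lysed horse blood. CLSI quality-control strains were included as appropriate.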

Streptococcus pneumoniae [3] = experiment: Antibacterial activity against ciprofloxacin-resistant Streptococcus pneumoniae by broth microdilution method; assay type: functional
Procedure, shortened: (§2)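 CLSI M07-A7 broth microdilution MIC. Medium was cation-adjusted Mueller-Hinton broth. For S. pneumoniae it was Mueller-Hinton supplemented with 5% lysed horse blood. CLSI quality-control strains were included as appropriate.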

Staphylococcus aureus [4] = experiment: Antibacterial activity against methicillin-resistant Staphylococcus aureus by broth microdilution method; assay type: functional; procedure, shortened: as §2
Staphylococcus aureus [5] = experiment: Antibacterial activity against methicillin-, ciprofloxacin-resistant Staphylococcus aureus by broth microdilution method; assay type: functional; procedure, shortened: as §2
[6] = system: Staphylococcus epidermidis; experiment: Antibacterial activity against methicillin-, ciprofloxacin-resistant Staphylococcus epidermidis by broth microdilution method; assay type: functional
Citrobacter freundii = experiment: Antibacterial activity against Citrobacter freundii by broth microdilution method; assay type: functional
Procedure, shortened: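 MICs by CLSI M07-A7 broth microdilution in cation-adjusted Mueller-Hinton medium. For S. pneumoniae the medium was supplemented with 5% lysed horse blood. CLSI quality control strains were run alongside as appropriate.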

Streptococcus pneumoniae [7] = experiment: Ratio of Gemifloxacin MIC90 to compound MIC90 for ciprofloxacin-resistant Streptococcus pneumoniae; assay type: functional
Streptococcus pneumoniae [8] = experiment: Antibacterial activity against Streptococcus pneumoniae isolate OC7189 assessed as log reduction in bacterial growth at 4 times MIC measured at 6 hrs by time-kill assay; assay type: functional; procedure, shortened: as §1
Streptococcus pneumoniae [9] = experiment: Antibacterial activity against Streptococcus pneumoniae isolate OC7189 assessed as log reduction in bacterial growth at 2 times MIC measured at 24 hrs by time-kill assay; assay type: functional; procedure, shortened: as §1
Streptococcus pneumoniae [10] = experiment: Antibacterial activity against Streptococcus pneumoniae isolate OC6608 assessed as log reduction in bacterial growth at 4 times MIC measured at 6 hrs by time-kill assay; assay type: functional; procedure, shortened: as §1
Streptococcus pneumoniae [11] = experiment: Antibacterial activity against Streptococcus pneumoniae isolate OC5462 assessed as log reduction in bacterial growth at 4 times MIC measured at 24 hrs by time-kill assay; assay type: functional; procedure, shortened: as §1
Streptococcus pneumoniae [12] = experiment: Antibacterial activity against Streptococcus pneumoniae isolate OC7376 by broth microdilution method; assay type: functional; procedure, shortened: as §2
Streptococcus pneumoniae [13] = experiment: Antibacterial activity against Streptococcus pneumoniae isolate OC7376 assessed as log reduction in bacterial growth at 2 times MIC measured at 6 hrs by time-kill assay; assay type: functional; procedure, shortened: as §1
Streptococcus pneumoniae [14] = experiment: Antibacterial activity against Streptococcus pneumoniae isolate OC7376 assessed as log reduction in bacterial growth at 2 times MIC measured at 24 hrs by time-kill assay; assay type: functional; procedure, shortened: as §1
Streptococcus pneumoniae [15] = experiment: Antibacterial activity against Streptococcus pneumoniae isolate OC6790 assessed as log reduction in bacterial growth at 4 times MIC measured at 6 hrs by time-kill assay; assay type: functional; procedure, shortened: as §1
Streptococcus pneumoniae [16] = experiment: Antibacterial activity against Streptococcus pneumoniae isolate OC7368 assessed as log reduction in bacterial growth at 2 times MIC measured at 6 hrs by time-kill assay; assay type: functional; procedure, shortened: as §1
Streptococcus pneumoniae [17] = experiment: Antibacterial activity against Streptococcus pneumoniae isolate OC7368 assessed as log reduction in bacterial growth at 2 times MIC measured at 24 hrs by time-kill assay; assay type: functional; procedure, shortened: as §1
Streptococcus pneumoniae [18] = experiment: Antibacterial activity against Streptococcus pneumoniae isolate OC7368 assessed as log reduction in bacterial growth at 4 times MIC measured at 24 hrs by time-kill assay; assay type: functional; procedure, shortened: as §1
Streptococcus pneumoniae [19] = experiment: Antibacterial activity against Streptococcus pneumoniae isolate OC7348 assessed as log reduction in bacterial growth at 4 times MIC measured at 24 hrs by time-kill assay; assay type: functional; procedure, shortened: as §1
Streptococcus pneumoniae [20] = experiment: Antibacterial activity against Streptococcus pneumoniae isolate OC6585 by broth microdilution method; assay type: functional; procedure, shortened: as §2
Streptococcus pneumoniae [21] = experiment: Antibacterial activity against Streptococcus pneumoniae isolate OC6585 assessed as log reduction in bacterial growth at 2 times MIC measured at 24 hrs by time-kill assay; assay type: functional; procedure, shortened: as §1
Streptococcus pneumoniae [22] = experiment: Antibacterial activity against Streptococcus pneumoniae isolate OC6610 assessed as log reduction in bacterial growth at 4 times MIC measured at 6 hrs by time-kill assay; assay type: functional; procedure, shortened: as §1
Staphylococcus aureus [23] = experiment: Antibacterial activity against methicillin-resistant Staphylococcus aureus isolate OC11223 by broth microdilution method; assay type: functional; procedure, shortened: as §2
Staphylococcus aureus [24] = experiment: Antibacterial activity against methicillin-resistant Staphylococcus aureus isolate OC8525 harboring wild type quinolone resistance-determining region by broth microdilution method; assay type: functional
Staphylococcus aureus [25] = experiment: Antibacterial activity against methicillin-resistant Staphylococcus aureus isolate OC11696 by broth microdilution method; assay type: functional; procedure, shortened: as §2
Staphylococcus aureus [26] = experiment: Antibacterial activity against methicillin-resistant Staphylococcus aureus isolate OC12501 by broth microdilution method; assay type: functional; procedure, shortened: as §2
Staphylococcus aureus [27] = experiment: Antibacterial activity against methicillin-resistant Staphylococcus aureus isolate OC11223 assessed as log reduction in bacterial growth at 4 times MIC measured at 24 hrs by time-kill assay; assay type: functional
Procedure, shortened: (§3)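 Overnight MRSA cultures were diluted into fresh cation-adjusted Mueller-Hinton broth to about 5 × 10^6 CFU/ml. […] Samples were plated serially diluted on trypticase soy agar, and CFU were counted after 20-24 h at 37°C. Value is the log10 decrease at 24 h from the starting inoculum; detection limit 100 CFU.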

Staphylococcus aureus [28] = experiment: Antibacterial activity against methicillin-resistant Staphylococcus aureus isolate OC12501 assessed as log reduction in bacterial growth at 2 times MIC measured at 24 hrs by time-kill assay; assay type: functional; procedure, shortened: as §3
Staphylococcus aureus [29] = experiment: Antibacterial activity against methicillin-resistant Staphylococcus aureus isolate OC2838 assessed as log reduction in bacterial growth at 2 times MIC measured at 24 hrs by time-kill assay; assay type: functional; procedure, shortened: as §3
Streptococcus pneumoniae [30] = experiment: Antibacterial activity against Streptococcus pneumoniae OC7452 harboring parC S79Y mutant gene by agar dilution method; assay type: functional
Procedure, shortened: (§4)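 MICs for the resistance-selection studies were determined by CLSI agar dilution on Mueller-Hinton medium. For S. pneumoniae the medium was supplemented with 5% lysed horse blood. For MRSA fluctuation-assay strains an arithmetic agar dilution scheme was used for a more precise MIC.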

Streptococcus pneumoniae [31] = experiment: Antibacterial activity against Streptococcus pneumoniae OC7453 harboring gyrA S81F mutant gene by agar dilution method; assay type: functional; procedure, shortened: as §4
Streptococcus pneumoniae [32] = experiment: Antibacterial activity against Streptococcus pneumoniae OC6755 harboring gyrA S81F and parC S79Y mutant gene by agar dilution method; assay type: functional; procedure, shortened: as §4
Staphylococcus aureus [33] = experiment: Antibacterial activity against methicillin-resistant Staphylococcus aureus isolate OC8532 harboring wild type quinolone resistance-determining region by agar dilution method; assay type: functional
Procedure, shortened: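 CLSI agar dilution MIC on cation-adjusted Mueller-Hinton medium. These were the MIC values used for the resistance studies, and CLSI quality-control strains were included as appropriate.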

Staphylococcus aureus [34] = experiment: Antibacterial activity against methicillin-resistant Staphylococcus aureus isolate OC15425 harboring gyrA S84L and parC S80F mutant gene by agar dilution method; assay type: functional; procedure, shortened: as §4

Compound: COc1c(N2CCC/C(=C(\F)CN)C2)c(F)cc2c(=O)c(C(=O)O)cn(C3CC3)c12 [ACORAFLOXACIN]
- Ratio (Providencia stuartii): 16
- deltalog10CFU/ml (Streptococcus pneumoniae [1]): 5.8
- Activity (Streptococcus pneumoniae [2]): Active
- MIC50 (Streptococcus pneumoniae [3]): 0.12 µg/mL (≈ 0.286 µM)
- MIC90 (Streptococcus pneumoniae [3]): 0.25 µg/mL (≈ 0.596 µM)
- MIC50 (Staphylococcus aureus [4]): 0.12 µg/mL (≈ 0.286 µM)
- MIC90 (Staphylococcus aureus [4]): 0.25 µg/mL (≈ 0.596 µM)
- MIC50 (Staphylococcus aureus [5]): 0.25 µg/mL (≈ 0.596 µM)
- MIC90 (Staphylococcus aureus [5]): 0.25 µg/mL (≈ 0.596 µM)
- MIC50 [6]: 0.12 µg/mL (≈ 0.286 µM)
- MIC90 [6]: 0.25 µg/mL (≈ 0.596 µM)
- MIC50 (Citrobacter freundii): 2 µg/mL (≈ 4.77 µM)
- MIC90 (Citrobacter freundii): 8 µg/mL (≈ 19.1 µM)
- Ratio (Streptococcus pneumoniae [7]): 9
- deltalog10CFU/ml (Streptococcus pneumoniae [8]): 4.2
- deltalog10CFU/ml (Streptococcus pneumoniae [9]): 7.5
- deltalog10CFU/ml (Streptococcus pneumoniae [10]): 4.7
- deltalog10CFU/ml (Streptococcus pneumoniae [11]): 6.8
- MIC (Streptococcus pneumoniae [12]): 0.12 µg/mL (≈ 0.286 µM)
- deltalog10CFU/ml (Streptococcus pneumoniae [13]): 4.4
- deltalog10CFU/ml (Streptococcus pneumoniae [14]): 6.8
- deltalog10CFU/ml (Streptococcus pneumoniae [15]): 3.6
- deltalog10CFU/ml (Streptococcus pneumoniae [16]): 4
- deltalog10CFU/ml (Streptococcus pneumoniae [17]): 7.2
- deltalog10CFU/ml (Streptococcus pneumoniae [18]): 6.9
- deltalog10CFU/ml (Streptococcus pneumoniae [19]): 6.5
- MIC (Streptococcus pneumoniae [20]): 0.25 µg/mL (≈ 0.596 µM)
- deltalog10CFU/ml (Streptococcus pneumoniae [21]): 6.6
- deltalog10CFU/ml (Streptococcus pneumoniae [22]): 3.5
- MIC (Staphylococcus aureus [23]): 0.008 µg/mL (≈ 0.0191 µM)
- MIC (Staphylococcus aureus [24]): 0.008 µg/mL (≈ 0.0191 µM)
- MIC (Staphylococcus aureus [25]): 0.06 µg/mL (≈ 0.143 µM)
- MIC (Staphylococcus aureus [26]): 0.06 µg/mL (≈ 0.143 µM)
- deltalog10CFU/ml (Staphylococcus aureus [27]): 3.9
- deltalog10CFU/ml (Staphylococcus aureus [28]): 6.2
- deltalog10CFU/ml (Staphylococcus aureus [29]): 4.1
- MIC (Streptococcus pneumoniae [30]): 0.015 µg/mL (≈ 0.0358 µM)
- MIC (Streptococcus pneumoniae [31]): 0.03 µg/mL (≈ 0.0715 µM)
- MIC (Streptococcus pneumoniae [32]): 0.12 µg/mL (≈ 0.286 µM)
- MIC (Staphylococcus aureus [33]): 0.008 µg/mL (≈ 0.0191 µM)
- MIC (Staphylococcus aureus [34]): 0.12 µg/mL (≈ 0.286 µM)
